Source: ChEMBL document CHEMBL3352791, “Thioaryl naphthylmethanone oxime ether analogs as novel anticancer agents” (J Med Chem, 2014)
The source made the active and inactive calls. The rule behind the calls is not given here.

How the values were obtained:
[1] = biological target: Angiopoietin-1 receptor (Homo sapiens) (UniProt Q02763); experiment: Inhibition of Tie2 (unknown origin) at 10 uM
Procedure, shortened: (§1)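 Cell-free kinase profiling was run as a standard 33P-ATP-based in vitro kinase assay.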

[2] = test system: MDA-MB-231; experiment: Induction of PTEN expression in human MDA-MB-231 cells at 1 uM after 24 hrs by qPCR analysis; assay type: functional, cell-based
Procedure, shortened: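 qPCR on MDA-MB-231 cells treated with 1µM compound; GAPDH as internal control.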

[3] = biological target: Signal transducer and activator of transcription 3 (Homo sapiens) (UniProt P40763); experiment: Inhibition of EGF-induced STAT3 phosphorylation in human MCF7 cells at 1 uM by ELISA; assay type: cell-based
[4] = biological target: Epidermal growth factor receptor (Homo sapiens) (UniProt P00533); experiment: Inhibition of EGF-induced EGFR phosphorylation at Tyr1148 in human MCF7 cells at 1 uM by ELISA; assay type: cell-based
[5] = biological target: ETS domain-containing protein Elk-1 (Homo sapiens) (UniProt P19419); experiment: Inhibition of EGF-induced phosphorylated ELK1 in human MDA-MB-231 cells at 1 uM by ELISA; assay type: cell-based
[6] = biological target: Epidermal growth factor receptor (Homo sapiens) (UniProt P00533); experiment: Inhibition of EGF-induced EGFR phosphorylation at Tyr1173 in human MDA-MB-231 cells at 0.1 uM by ELISA; assay type: cell-based
Procedure, shortened: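 MDA-MB-231 cells pretreated 1 h in serum-free medium, then EGF-stimulated for 15 min and lysed. Equal lysate protein (Bradford) assayed by ELISA kits for p-EGFR (Tyr1068, Tyr845, Tyr1173) and p-HER2. Absorbance read at 450 nm, normalized to total EGFR or HER2.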

[7] = biological target: T1, Mitogen-activated protein kinase; ERK1/ERK2 (Homo sapiens) (UniProt P27361+P28482); experiment: Inhibition of basal level ERK1/2 phosphorylation in human MDA-MB-231 cells at 1 uM by ELISA; assay type: cell-based
[8] = biological target: T2, Signal transducer and activator of transcription 1-alpha/beta (Homo sapiens) (UniProt P42224); experiment: Inhibition of basal level STAT1 phosphorylation in human MCF7 cells at 1 uM by ELISA; assay type: cell-based
T2 sequence (whole entry): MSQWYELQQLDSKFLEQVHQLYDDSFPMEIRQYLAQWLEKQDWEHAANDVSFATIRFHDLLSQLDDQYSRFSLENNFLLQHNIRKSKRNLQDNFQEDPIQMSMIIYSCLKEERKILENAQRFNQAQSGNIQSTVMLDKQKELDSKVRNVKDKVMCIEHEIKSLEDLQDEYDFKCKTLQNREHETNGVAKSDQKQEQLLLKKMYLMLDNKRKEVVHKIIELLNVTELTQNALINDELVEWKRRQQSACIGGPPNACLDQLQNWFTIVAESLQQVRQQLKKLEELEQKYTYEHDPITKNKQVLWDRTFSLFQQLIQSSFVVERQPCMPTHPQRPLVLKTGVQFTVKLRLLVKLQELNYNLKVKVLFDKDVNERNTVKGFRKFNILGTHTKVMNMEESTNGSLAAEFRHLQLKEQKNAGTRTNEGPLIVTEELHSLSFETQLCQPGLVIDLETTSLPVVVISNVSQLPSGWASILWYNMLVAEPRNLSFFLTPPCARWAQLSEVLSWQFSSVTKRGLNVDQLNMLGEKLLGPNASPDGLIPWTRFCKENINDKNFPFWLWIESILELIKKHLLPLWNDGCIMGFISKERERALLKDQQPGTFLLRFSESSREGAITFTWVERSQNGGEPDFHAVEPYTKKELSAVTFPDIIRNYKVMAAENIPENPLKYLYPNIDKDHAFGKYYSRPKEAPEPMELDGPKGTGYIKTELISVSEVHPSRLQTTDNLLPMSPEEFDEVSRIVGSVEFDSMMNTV

[9] = test system: Mast/stem cell growth factor receptor Kit (Homo sapiens), P10721 [D816V]; experiment: Inhibition of cKit D816V mutant (unknown origin) at 10 uM; procedure, shortened: as §1
[10] = test system: MCF7; experiment: Inhibition of EGF expression in human MCF7 cells at 5 uM by ELISA; assay type: functional, cell-based
[11] = biological target: Plasminogen activator inhibitor 1 (Homo sapiens) (UniProt P05121); experiment: Inhibition of basal level PAI-1 phosphorylation in human MDA-MB-231 cells at 1 uM by ELISA; assay type: cell-based
[12] = test system: MCF7; experiment: Induction of apoptosis in human […] cells assessed as increase in Bax to Bcl2 ratio at 5 uM after 24 hrs by immunoblotting analysis; assay type: functional, cell-based
Procedure, shortened: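 Immunoblot of Bax and Bcl-2 in cell lysates, loading normalized to actin; mean ± SEM, three independent experiments.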

[13] = test system: MDA-MB-231; experiment: Inhibition of EGF-induced cell migration in human MDA-MB-231 cells assessed as decrease in number of cells toward free space at 1 uM after 24 hrs by wound healing assay; assay type: functional, cell-based
Procedure, shortened: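 Confluent MDA-MB-231 monolayers scratch-wounded, washed and treated at 1μM in serum-free medium ± EGF (100ng/ml) for 24 h. Wound closure measured as distances in six random fields at 10×.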

[14] = test system: MDA-MB-231; experiment: Inhibition of MTA expression in human MDA-MB-231 cells at 1 uM after 24 hrs by qPCR analysis; assay type: functional, cell-based
Procedure, shortened: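 MDA-MB-231 cells treated at 1µM. Transcript levels measured by qPCR with GAPDH as internal control.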

[15] = test system: MDA-MB-231; experiment: Inhibition of IGF1 expression in human MDA-MB-231 cells at 5 uM by ELISA; assay type: functional, cell-based
[16] = biological target: T1, Mitogen-activated protein kinase; ERK1/ERK2 (Homo sapiens); experiment: Inhibition of basal level ERK1/2 phosphorylation in human MCF7 cells at 1 uM by ELISA; assay type: cell-based
[17] = test system: MCF7; experiment: Cell cycle arrest in human […] cells assessed as accumulation at subG1 phase at 2.5 uM by propidium iodide staining by FACS analysis (reference value: 0.1%); assay type: functional
[18] = test system: MCF7; experiment: Cell cycle arrest in human […] cells assessed as accumulation at subG1 phase at 7.5 uM by propidium iodide staining by FACS analysis (reference value: 0.1%); assay type: functional
[19] = Safety index, ratio of IC50 for human MCF10A cells to EC50 for human ER-positive MDA-MB-231 cells; conditions: MCF10A cells versus
[20] = test system: MDA-MB-231; experiment: Cell cycle arrest in human […] cells assessed as accumulation at G2 phase at 7.5 uM by propidium iodide staining by FACS analysis (reference value: 22.74%); assay type: functional
[21] = test system: MCF7; experiment: Antiproliferative activity against human […] cells assessed as growth recovery treated up to 5 uM for 24 hrs followed by maintained in drug free medium for 72 hrs by MTT assay; assay type: functional
[22] = Antiproliferative activity against human DLD1 cells after 24 hrs by MTT assay; assay type: functional, cell-based; conditions: DLD-1, 24 h
Procedure, shortened: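 MTT viability: cells seeded at 1×10^4 per well in DMEM with 10% FBS, left to adhere overnight, then serum-starved 4 h. Compounds were given at a range of doses, with 0.1% DMSO vehicle as control. EC50 was taken from dose-response curves spanning 100nM-50µM. Data are mean ± SEM from at least three independent experiments.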

[23] = test system: MCF7; experiment: Cell cycle arrest in human […] cells assessed as accumulation at G1 phase at 7.5 uM by propidium iodide staining by FACS analysis (reference value: 62.88%); assay type: functional

T1 sequence (P27361 whole entry, looked up): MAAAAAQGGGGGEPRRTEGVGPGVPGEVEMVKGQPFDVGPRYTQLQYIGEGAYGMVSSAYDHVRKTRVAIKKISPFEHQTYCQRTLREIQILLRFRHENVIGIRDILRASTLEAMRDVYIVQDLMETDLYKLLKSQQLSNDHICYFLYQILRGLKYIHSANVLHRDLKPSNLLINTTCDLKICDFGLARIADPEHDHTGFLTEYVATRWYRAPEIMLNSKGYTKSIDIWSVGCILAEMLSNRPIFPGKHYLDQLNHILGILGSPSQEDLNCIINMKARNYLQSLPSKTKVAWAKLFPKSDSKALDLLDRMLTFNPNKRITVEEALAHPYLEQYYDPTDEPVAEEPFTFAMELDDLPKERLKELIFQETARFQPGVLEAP
T1 sequence (P28482 whole entry, looked up): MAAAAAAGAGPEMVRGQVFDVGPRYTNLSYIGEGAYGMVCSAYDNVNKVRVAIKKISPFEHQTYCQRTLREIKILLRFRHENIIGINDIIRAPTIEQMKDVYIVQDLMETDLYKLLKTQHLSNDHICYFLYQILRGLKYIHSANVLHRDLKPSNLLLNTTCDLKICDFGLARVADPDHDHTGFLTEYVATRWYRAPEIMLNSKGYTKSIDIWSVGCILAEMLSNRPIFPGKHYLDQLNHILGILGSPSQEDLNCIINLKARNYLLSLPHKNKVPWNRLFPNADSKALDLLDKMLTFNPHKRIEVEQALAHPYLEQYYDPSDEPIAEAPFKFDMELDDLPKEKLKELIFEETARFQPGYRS
Epidermal growth factor receptor (Homo sapiens), sequence (P00533 whole entry, the tested form may be a part): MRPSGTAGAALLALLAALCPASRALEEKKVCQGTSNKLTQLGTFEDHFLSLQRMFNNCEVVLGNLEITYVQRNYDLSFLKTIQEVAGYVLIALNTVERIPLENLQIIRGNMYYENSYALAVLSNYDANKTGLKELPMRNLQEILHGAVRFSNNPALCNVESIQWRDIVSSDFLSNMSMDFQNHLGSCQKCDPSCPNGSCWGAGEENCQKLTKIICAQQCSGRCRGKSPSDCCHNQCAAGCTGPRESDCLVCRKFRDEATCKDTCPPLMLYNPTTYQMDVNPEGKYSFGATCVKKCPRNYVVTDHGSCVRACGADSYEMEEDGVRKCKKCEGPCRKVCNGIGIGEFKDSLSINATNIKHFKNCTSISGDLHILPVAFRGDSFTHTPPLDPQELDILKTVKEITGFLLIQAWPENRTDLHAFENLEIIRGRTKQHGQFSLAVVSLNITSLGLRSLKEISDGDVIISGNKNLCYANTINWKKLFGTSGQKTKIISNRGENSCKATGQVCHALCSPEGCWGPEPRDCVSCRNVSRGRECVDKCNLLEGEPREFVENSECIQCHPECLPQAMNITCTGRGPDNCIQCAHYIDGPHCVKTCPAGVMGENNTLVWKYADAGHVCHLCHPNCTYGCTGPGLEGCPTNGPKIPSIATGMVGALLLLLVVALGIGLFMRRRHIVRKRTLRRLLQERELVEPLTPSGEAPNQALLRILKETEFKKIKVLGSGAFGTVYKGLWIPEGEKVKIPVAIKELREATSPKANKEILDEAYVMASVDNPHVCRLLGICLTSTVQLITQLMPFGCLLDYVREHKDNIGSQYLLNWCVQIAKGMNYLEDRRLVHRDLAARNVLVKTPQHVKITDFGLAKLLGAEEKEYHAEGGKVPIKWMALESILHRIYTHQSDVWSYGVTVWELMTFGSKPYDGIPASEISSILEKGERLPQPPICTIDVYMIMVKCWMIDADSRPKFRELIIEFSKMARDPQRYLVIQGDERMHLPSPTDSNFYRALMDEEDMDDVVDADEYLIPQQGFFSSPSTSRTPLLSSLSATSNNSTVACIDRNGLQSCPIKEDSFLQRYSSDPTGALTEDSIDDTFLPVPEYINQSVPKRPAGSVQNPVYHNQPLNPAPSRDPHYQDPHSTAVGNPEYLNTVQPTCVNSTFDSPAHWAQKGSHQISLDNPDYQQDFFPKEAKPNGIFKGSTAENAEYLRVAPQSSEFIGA
Signal transducer and activator of transcription 3 (Homo sapiens), sequence (P40763 whole entry): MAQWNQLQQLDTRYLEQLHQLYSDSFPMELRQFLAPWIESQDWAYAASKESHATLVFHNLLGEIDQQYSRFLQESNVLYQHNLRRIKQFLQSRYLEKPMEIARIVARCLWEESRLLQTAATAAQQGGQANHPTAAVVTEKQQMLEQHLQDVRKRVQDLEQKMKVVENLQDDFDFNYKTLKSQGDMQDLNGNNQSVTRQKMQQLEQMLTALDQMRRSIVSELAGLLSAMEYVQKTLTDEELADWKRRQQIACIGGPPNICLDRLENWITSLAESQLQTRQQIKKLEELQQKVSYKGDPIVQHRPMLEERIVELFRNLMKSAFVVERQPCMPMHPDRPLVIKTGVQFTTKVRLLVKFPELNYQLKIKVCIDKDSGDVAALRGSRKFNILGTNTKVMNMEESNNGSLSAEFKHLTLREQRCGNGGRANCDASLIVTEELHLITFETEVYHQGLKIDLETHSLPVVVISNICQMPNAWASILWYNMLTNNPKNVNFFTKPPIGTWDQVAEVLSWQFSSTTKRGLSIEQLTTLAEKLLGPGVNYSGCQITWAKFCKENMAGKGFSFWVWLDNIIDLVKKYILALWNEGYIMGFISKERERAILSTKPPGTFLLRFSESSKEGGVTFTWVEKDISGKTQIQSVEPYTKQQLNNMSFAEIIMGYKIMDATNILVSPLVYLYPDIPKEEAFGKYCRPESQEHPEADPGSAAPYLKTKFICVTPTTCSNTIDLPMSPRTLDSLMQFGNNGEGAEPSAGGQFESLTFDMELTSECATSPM
Plasminogen activator inhibitor 1 (Homo sapiens), sequence (P05121 whole entry): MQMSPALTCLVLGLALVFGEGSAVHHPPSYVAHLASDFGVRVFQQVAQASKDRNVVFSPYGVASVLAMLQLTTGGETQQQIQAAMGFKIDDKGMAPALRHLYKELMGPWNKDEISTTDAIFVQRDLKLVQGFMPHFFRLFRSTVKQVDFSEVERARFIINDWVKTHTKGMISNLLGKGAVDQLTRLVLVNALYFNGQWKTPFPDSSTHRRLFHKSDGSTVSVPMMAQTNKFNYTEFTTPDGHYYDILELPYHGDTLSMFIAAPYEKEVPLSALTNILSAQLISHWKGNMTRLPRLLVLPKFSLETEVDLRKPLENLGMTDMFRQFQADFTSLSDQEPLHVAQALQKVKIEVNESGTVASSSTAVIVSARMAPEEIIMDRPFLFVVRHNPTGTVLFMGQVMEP
Mast/stem cell growth factor receptor Kit (Homo sapiens), P10721 [D816V], sequence (P10721 whole entry D816V): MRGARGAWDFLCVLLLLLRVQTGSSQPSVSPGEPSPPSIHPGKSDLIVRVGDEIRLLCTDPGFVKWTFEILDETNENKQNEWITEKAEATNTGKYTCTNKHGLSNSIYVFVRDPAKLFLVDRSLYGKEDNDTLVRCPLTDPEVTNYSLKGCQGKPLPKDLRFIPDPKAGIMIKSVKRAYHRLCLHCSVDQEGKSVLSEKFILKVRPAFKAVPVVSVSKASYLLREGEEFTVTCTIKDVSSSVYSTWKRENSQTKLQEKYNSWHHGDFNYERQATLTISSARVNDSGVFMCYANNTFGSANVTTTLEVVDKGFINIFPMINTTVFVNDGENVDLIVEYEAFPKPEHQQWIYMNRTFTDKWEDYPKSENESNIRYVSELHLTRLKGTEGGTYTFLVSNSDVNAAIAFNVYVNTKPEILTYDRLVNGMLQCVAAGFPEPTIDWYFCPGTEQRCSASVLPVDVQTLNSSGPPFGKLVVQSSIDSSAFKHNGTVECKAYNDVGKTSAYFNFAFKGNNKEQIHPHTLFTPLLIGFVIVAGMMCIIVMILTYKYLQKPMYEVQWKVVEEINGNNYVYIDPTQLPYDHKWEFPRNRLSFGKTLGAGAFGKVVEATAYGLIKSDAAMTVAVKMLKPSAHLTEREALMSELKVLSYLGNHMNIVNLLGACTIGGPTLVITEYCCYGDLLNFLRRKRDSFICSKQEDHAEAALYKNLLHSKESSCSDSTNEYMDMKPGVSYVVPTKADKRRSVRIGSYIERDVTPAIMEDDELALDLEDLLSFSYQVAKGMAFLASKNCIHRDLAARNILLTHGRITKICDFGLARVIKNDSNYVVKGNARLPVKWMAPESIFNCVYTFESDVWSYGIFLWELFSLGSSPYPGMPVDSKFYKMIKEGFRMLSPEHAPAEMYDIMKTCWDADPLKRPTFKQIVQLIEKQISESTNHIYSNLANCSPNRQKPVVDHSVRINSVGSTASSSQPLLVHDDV
ETS domain-containing protein Elk-1 (Homo sapiens), sequence (P19419 whole entry, the tested form may be a part): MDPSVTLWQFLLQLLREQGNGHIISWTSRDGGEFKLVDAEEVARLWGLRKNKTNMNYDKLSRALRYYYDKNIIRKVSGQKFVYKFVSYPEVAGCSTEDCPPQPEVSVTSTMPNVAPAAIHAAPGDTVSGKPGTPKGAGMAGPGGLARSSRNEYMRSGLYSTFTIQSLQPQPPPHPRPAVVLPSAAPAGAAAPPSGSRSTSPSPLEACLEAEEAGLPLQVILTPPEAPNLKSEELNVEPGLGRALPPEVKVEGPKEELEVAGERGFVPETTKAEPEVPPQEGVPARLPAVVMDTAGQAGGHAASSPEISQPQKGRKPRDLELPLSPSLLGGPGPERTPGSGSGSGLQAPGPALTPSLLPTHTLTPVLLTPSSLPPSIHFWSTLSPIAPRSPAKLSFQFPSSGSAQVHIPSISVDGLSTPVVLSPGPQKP

With `CCN(CC)CCO/N=C(\c1ccc(SC)cc1)c1cccc2ccccc12` as the compound, how does the inhibition [1] read?
The inhibition was “inactive”.

What about the Activity [2] of the same compound?
The Activity was “Active”.

And the inhibition [3]?
Its inhibition is “Active”.

And the inhibition [4]?
Its inhibition is “Active”.

And the inhibition [5]?
The inhibition was “Active”.

What about the inhibition [6] of the same compound?
Its inhibition is “Active”.

What about the inhibition [7] of the same compound?
Its inhibition is “Active”.

And the inhibition [8]?
Its inhibition is “inactive”.

What about the inhibition [9] of the same compound?
Its inhibition is “inactive”.

And the inhibition [10]?
Its inhibition is “Active”.

What about the inhibition [11] of the same compound?
The inhibition was “Active”.

And the Activity [12]?
The Activity was “Active”.

And the inhibition [13]?
The inhibition was “Active”.

What about the inhibition [14] of the same compound?
The inhibition was “Active”.

And the inhibition [15]?
Its inhibition is “inactive”.

What about the inhibition [16] of the same compound?
The inhibition was “Active”.

With `CCN(CC)CCO/N=C(\c1ccc(SC)cc1)c1cccc2ccccc12.O=C(O)C(=O)O` as the compound, how does the Activity [17] read?
Its Activity is 0.4%.

And the Activity [18]?
Its Activity is 0.4%.

What about the selectivity ratio [19] of the same compound?
The selectivity ratio was 50.

What about the Activity [20] of the same compound?
The Activity was 6.09%.

What about the Activity [21] of the same compound?
Its Activity is 50%.

What about the EC50 [22] of the same compound?
Its EC50 is 15.6 µM.

What about the Activity [23] of the same compound?
Its Activity is 85.99%.
